Assay results taken from ChEMBL document CHEMBL1143506, “Antimalarial activity of 2,4,6-trisubstituted pyrimidines” (Bioorg Med Chem Lett, 2005).
In brackets after ≈: the same amount, converted by molar mass.

Tested on: Plasmodium falciparum
Assay: Minimum inhibitory concentration against schizont maturation of Plasmodium falciparum NF54 ring stage after 40 h
Type: functional
Outline: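 P. falciparum NF-54 culture kept in RPMI-1640 with 25 mM HEPES, 1% D-glucose, 0.23% sodium bicarbonate, 10% heat-inactivated human serum. Sorbitol-synchronized rings (~1% parasitaemia, 3% hematocrit). Compounds at 0.25–50 µg/mL in duplicate wells, 37 °C, candle jar, 36–40 h. Giemsa smears scored microscopically; MIC is the lowest concentration blocking full maturation to schizonts. Pyrimethamine served as reference.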

Row | SMILES | MIC
1 | COc1cccc(-c2cc(-c3ccncc3)nc(N3CCOCC3)n2)c1OC | 1 µg/mL (≈ 2.64 µM)
2 | COc1cc(OC)cc(-c2cc(-c3ccncc3)nc(N3CCOCC3)n2)c1 | 2 µg/mL (≈ 5.28 µM)
3 | c1ccc(-c2cc(-c3ccncc3)nc(N3CCOCC3)n2)cc1 | 2 µg/mL (≈ 6.28 µM)
4 | COc1ccc(-c2cc(-c3ccncc3)nc(N3CCOCC3)n2)c2ccccc12 | 1 µg/mL (≈ 2.51 µM)
5 | COc1ccc(-c2cc(-c3ccncc3)nc(N3CCOCC3)n2)cc1 | 2 µg/mL (≈ 5.74 µM)
6 | COc1cccc(-c2cc(-c3ccncc3)nc(N3CCOCC3)n2)c1 | 2 µg/mL (≈ 5.74 µM)
7 | O=[N+]([O-])c1cccc(-c2cc(-c3ccncc3)nc(N3CCOCC3)n2)c1 | 1 µg/mL (≈ 2.75 µM)
8 | Cc1ccc(-c2cc(-c3ccncc3)nc(N3CCOCC3)n2)cc1C | 1 µg/mL (≈ 2.89 µM)
9 | COc1cc(-c2cc(-c3ccncc3)nc(N3CCOCC3)n2)cc(OC)c1OC | 10 µg/mL (≈ 24.5 µM)
10 | c1csc(-c2cc(-c3ccncc3)nc(N3CCOCC3)n2)c1 | 1 µg/mL (≈ 3.08 µM)
11 | Clc1ccc(-c2cc(-c3ccncc3)nc(N3CCOCC3)n2)cc1 | 10 µg/mL (≈ 28.3 µM)
12 | CSc1ccc(-c2cc(-c3ccncc3)nc(N3CCOCC3)n2)cc1 | 10 µg/mL (≈ 27.4 µM)
13 | COc1ccc(OC)c(-c2cc(-c3ccncc3)nc(N3CCOCC3)n2)c1 | 1 µg/mL (≈ 2.64 µM)
14 | COc1cc(OC)c(-c2cc(-c3ccncc3)nc(N3CCOCC3)n2)cc1OC | 0.5 µg/mL (≈ 1.22 µM)
15 | Cc1ccc(-c2cc(-c3ccncc3)nc(N3CCOCC3)n2)cc1 | 10 µg/mL (≈ 30.1 µM)
16 | CCc1nc(N)nc(N)c1-c1ccc(Cl)cc1 [PYRIMETHAMINE] | 10 µg/mL (≈ 40.2 µM)
